Assay results: ChEMBL document CHEMBL5620424, “Design, synthesis and evaluation of novel 2-phenyl-3-(1H-pyrazol-4-yl)pyridine positive allosteric modulators for the M4 mAChR” (Eur J Med Chem, 2023)
Active and inactive are the calls of the source. No cut-off for these calls is given here.

Columns and labels:
[1] = target: T1, Muscarinic acetylcholine receptor M4 (Homo sapiens) (UniProt P08173); assay: […] human M4 mAChR expressed in Flp-In-CHO cells co-expressing CAMYEL biosensor assessed as change in baseline response at 10 uM incubated for 5 mins by BRET assay relative to control; format: cell-based
T1 sequence (whole entry): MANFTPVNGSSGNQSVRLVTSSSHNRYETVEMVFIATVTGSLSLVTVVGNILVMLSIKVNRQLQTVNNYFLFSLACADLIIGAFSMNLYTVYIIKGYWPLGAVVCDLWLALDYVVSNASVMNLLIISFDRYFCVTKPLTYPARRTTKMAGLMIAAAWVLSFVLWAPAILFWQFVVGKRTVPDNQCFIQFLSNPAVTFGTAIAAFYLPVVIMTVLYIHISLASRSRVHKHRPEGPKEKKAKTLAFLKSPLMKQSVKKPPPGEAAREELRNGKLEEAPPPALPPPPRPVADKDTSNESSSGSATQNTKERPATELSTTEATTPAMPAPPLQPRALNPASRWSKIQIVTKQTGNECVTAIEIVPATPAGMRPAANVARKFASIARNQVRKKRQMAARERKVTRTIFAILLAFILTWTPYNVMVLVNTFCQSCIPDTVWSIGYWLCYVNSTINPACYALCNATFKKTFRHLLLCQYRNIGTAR
How it was run: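 FlpInCHO cells stably expressing human M4 mAChR, transiently transfected with CAMYEL cAMP BRET biosensor (60 ng/well, PEI), assayed 48 h later in HBSS pH 7.4. Full ACh concentration-response curve alone or with modulator at 1 or 10 μM, co-added with coelenterazine h (5 μM), 5 min, 37 °C. Three-parameter logistic fit; ACh curve values subtracted from ACh+modulator values. Δbaseline and ΔEmax given as % of maximal ACh response without modulator. 4 experiments in duplicate, SEM pooled.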

[2] = target: T1, Muscarinic acetylcholine receptor M4 (Homo sapiens); assay: Displacement of 3[H]-NMS from human M4 mAChR expressed in Flp-In-CHO cells assessed as binding constant incubated for 6 hrs by microbeta2 plate reader assay; format: cell-based; details: filed as positive allosteric modulator
How it was run: (§1)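 Intact FlpInCHO-hM4 cells, 20,000/well grown overnight, in HBSS pH 7.4 with [3H]-NMS 0.5 nM, ACh (0.01 μM–10 mM) and modulator (0.1–10 μM), shaken 6 h at room temperature. Washed with ice-cold 0.9% NaCl, then scintillation counting. Nonspecific binding defined with 10 μM atropine. pKB and log α(ACh) from global fit to allosteric ternary complex model, with log α′(NMS) fixed at –3 under strong negative cooperativity. 4–5 experiments in duplicate.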

[3] = target: T1, Muscarinic acetylcholine receptor M4 (Homo sapiens); assay: Displacement of 3[H]-NMS from human M4 mAChR expressed in Flp-In-CHO cells assessed as binding co-operativity (log alpha) incubated for 6 hrs in presence of ACh by microbeta2 plate reader assay; format: cell-based; details: filed as positive allosteric modulator; how it was run: as §1
[4] = target: T1, Muscarinic acetylcholine receptor M4 (Homo sapiens); assay: Positive allosteric modulation at Rluc-tagged human M4 mAChR expressed in Flp-In-CHO cells co-expressing eYFP-tagged beta-arrestin 2 assessed as ACh-mediated beta-arrestin 2 recruitment co-operativity (log alpha beta) incubated for 5 mins by luminometry; format: cell-based; details: filed as positive allosteric modulator
How it was run: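 FlpInCHO cells co-transfected with human M4-Rluc8 (20 ng/well) and β-arrestin-2-eYFP (80 ng/well) using PEI, assayed after 48 h. Coelenterazine h (5 μM) preincubated 5 min, then ACh plus modulator ranges for 5 min at 37 °C; BRET at 475/535 nm. Fit to simplified operational model with slope 1 and KB fixed from binding. 4–5 experiments in duplicate.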

[5] = Ratio of drug concentration in brain to plasma of naive C57BL/6J mouse at 10 mg/kg, ip; format: ADME, organism-based; details: read-out: BPR
How it was run: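 Male C57Bl/6J mice, naïve, 10–12 weeks old, dosed i.p. at 10 mg/kg in 10% DMSO, 1.1% Tween 80, 21.8 mM Tris. Blood by cardiac puncture under anaesthesia at 20 or 90 min (n = 2–3 per time point). Brain concentration corrected for compound in brain vasculature. Mean nM ± SEM reported; Kp = Cbrain/Cplasma, reported as a range.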

[6] = target: T2, Muscarinic acetylcholine receptor M2 (Homo sapiens) (UniProt P08172); assay: Positive allosteric modulation at human M2 mAChR expressed in Flp-In-CHO cells at 10 uM incubated for 5 mins by […]; format: cell-based
T2 sequence (whole entry): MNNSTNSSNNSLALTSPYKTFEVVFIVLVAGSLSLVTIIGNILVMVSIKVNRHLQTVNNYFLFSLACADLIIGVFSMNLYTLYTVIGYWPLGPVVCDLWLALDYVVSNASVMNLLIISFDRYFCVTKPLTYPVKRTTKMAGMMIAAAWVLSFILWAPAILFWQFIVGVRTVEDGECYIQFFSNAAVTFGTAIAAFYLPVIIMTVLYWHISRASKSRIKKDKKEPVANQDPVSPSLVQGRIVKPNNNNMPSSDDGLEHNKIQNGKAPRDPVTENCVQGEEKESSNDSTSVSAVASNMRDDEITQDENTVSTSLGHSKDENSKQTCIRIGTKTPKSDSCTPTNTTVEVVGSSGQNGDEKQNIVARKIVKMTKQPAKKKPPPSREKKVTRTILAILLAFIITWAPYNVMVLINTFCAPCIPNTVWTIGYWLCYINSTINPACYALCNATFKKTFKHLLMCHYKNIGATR
How it was run: (§2)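 FlpInCHO cells stably expressing human M1–M5 mAChRs, serum-deprived in HBSS 4 h at 37 °C, then ACh (10 nM–10 μM) with or without modulator at 10 μM for 5 min at 37 °C. Cells lysed and frozen overnight. pERK1/2 measured by AlphaScreen SureFire Ultra, as % of response to 10% FBS.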

[7] = target: Muscarinic acetylcholine receptor M3 (Homo sapiens) (UniProt P20309); assay: Positive allosteric modulation at human M3 mAChR expressed in Flp-In-CHO cells at 10 uM incubated for 5 mins by […]; format: cell-based; how it was run: as §2
Chain of Muscarinic acetylcholine receptor M3 (Homo sapiens) (P20309 whole entry, looked up): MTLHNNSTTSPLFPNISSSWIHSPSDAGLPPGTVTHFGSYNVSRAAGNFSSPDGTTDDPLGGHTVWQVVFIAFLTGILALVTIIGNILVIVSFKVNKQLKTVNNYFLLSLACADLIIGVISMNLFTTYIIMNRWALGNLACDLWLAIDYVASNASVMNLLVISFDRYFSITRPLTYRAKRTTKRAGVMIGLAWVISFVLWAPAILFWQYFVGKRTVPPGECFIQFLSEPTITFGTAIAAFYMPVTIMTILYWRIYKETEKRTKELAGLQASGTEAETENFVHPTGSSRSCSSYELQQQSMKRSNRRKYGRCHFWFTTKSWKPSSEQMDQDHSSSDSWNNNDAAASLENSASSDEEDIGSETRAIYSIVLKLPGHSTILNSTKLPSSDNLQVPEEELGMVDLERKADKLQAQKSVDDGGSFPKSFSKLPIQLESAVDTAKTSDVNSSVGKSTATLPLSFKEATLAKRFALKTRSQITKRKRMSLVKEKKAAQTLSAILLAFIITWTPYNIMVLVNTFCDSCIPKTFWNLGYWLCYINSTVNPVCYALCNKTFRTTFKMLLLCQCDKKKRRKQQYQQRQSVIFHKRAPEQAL

[8] = target: T3, Muscarinic acetylcholine receptor M5 (Homo sapiens) (UniProt P08912); assay: Positive allosteric modulation at human M5 mAChR expressed in Flp-In-CHO cells at 10 uM incubated for 5 mins by […]; format: cell-based; how it was run: as §2
T3 sequence (whole entry): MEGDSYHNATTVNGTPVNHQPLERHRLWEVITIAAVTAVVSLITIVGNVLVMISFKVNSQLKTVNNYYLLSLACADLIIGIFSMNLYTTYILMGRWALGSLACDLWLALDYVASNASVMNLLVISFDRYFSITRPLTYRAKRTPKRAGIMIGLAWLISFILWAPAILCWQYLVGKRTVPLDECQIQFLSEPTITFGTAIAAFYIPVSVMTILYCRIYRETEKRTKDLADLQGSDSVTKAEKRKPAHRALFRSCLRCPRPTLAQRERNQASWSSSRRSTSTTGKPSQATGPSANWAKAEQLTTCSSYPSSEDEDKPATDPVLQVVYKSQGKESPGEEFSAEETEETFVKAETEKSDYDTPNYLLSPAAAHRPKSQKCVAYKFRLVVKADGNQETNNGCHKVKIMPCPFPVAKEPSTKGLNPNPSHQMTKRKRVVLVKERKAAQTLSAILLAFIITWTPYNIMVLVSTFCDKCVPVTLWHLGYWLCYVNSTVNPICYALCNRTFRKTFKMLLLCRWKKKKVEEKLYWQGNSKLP

[9] = filed as positive allosteric modulator

SMILES | Activity [1, 9] [%] | pKb [2] | log(activity) [3] | log(activity) [4] | Kp [5] | Activity [6, 9] | Activity [7] | Activity [8] | Activity [1] [%] | Activity [6]
Cc1ccc(-c2cnn(CC3CCCC3)c2)c(-c2ccc3c(c2)C(=O)N(C)C3)n1 | 103 | 6.22 | 2.12 | 1.94 | 0.1 | Active | inactive | inactive |  | 
Cc1ccc(-c2cnn(CC3CCCC3)c2)c(-c2ccc(N)c([N+](=O)[O-])c2)n1 |  | 4.75 | 1.87 | 1.18 | 0.3 |  | inactive | inactive | 8.48 | inactive
Cc1ccc(-c2cnn(CC3CCCC3)c2)c(-c2ccc(F)c(F)c2)n1 | 51.4 | 4.53 | 2.04 | 1.55 | 1.6 |  | inactive | inactive |  | inactive
